How the values were obtained:
[1] = biological target: T1, 17-beta-hydroxysteroid dehydrogenase type 3 (Rattus norvegicus) (UniProt O54939); assay: Inhibition of 17beta-HSD3 in rat testes microsomal fraction using [14C]-4-androstene-3,17-dione as substrate assessed as testosterone formation at 0.1 uM after 2 hrs by thin layer chromatography; type: microsomes; settings: Testis
T1 sequence (whole entry): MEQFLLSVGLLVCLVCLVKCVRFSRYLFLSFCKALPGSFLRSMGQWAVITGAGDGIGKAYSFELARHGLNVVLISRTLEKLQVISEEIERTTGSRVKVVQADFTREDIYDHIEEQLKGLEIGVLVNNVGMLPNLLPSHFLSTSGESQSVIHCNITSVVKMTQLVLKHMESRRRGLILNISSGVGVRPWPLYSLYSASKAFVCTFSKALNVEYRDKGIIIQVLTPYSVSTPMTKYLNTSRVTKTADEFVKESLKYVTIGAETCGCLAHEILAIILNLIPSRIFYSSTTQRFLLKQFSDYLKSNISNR
Summary of the method: (§1)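 Rat testis microsomes supplying 17β-HSD3, converting [14C]-4-androstene-3,17-dione (50 nM) into testosterone. Inhibition of this transformation is measured at a fixed inhibitor concentration and expressed as mean ± SD of triplicate.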

[2] = biological target: T2, 17-beta-hydroxysteroid dehydrogenase type 3 (Rattus norvegicus, UniProt O54939); assay: Inhibition of 17beta-HSD3 in rat testes microsomal fraction using [14C]-4-androstene-3,17-dione as substrate assessed as testosterone formation after 2 hrs by thin layer chromatography
T2 sequence (O54939 whole entry): T1 sequence (whole entry)
Summary of the method: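 Rat testis microsomal fraction as 17β-HSD3 source, converting [14C]-Δ4-dione (50 nM) to [14C]-testosterone. Activity is plotted against log inhibitor concentration. IC50 is fitted from the inhibition curves. Values are mean ± SD of triplicates.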

[3] = biological target: T1, 17-beta-hydroxysteroid dehydrogenase type 3 (Rattus norvegicus); assay: Inhibition of 17beta-HSD3 in rat testes microsomal fraction using [14C]-4-androstene-3,17-dione as substrate assessed as testosterone formation at 1 uM after 2 hrs by thin layer chromatography; type: microsomes; settings: Testis; summary of the method: as §1

Compound | inhibition [1] [%] | IC50 [2] [nM] | inhibition [3] [%]
CC1CN(S(=O)(=O)c2ccccc2C(F)(F)F)C(C)CN1C[C@@]1(O)CC[C@@]2(C)[C@@H](CC[C@@H]3[C@@H]2CC[C@]2(C)C(=O)CC[C@@H]32)C1 (stereo partly specified) | 47.3 | 14 | –
C[C@]12CC[C@]3(CN[C@@H](Cc4ccccc4)C(=O)O3)C[C@@H]1CC[C@@H]1[C@@H]2CC[C@]2(C)C(=O)CC[C@@H]12 | 48.8 | 22 | 92
O=C1OC2(CCCCC2)CN[C@H]1Cc1ccccc1 | 6.2 | – | 19.5
C[C@]12CC[C@@]3(C[C@@H]1CC[C@@H]1[C@@H]2CC[C@]2(C)C(=O)CC[C@@H]12)CN(Cc1ccccc1)[C@@H](Cc1ccccc1)C(=O)O3 | 58.2 | 58 | 90.4
C[C@]12CC[C@]3(CN[C@H](Cc4ccccc4)C(=O)O3)C[C@@H]1CC[C@@H]1[C@@H]2CC[C@]2(C)C(=O)CC[C@@H]12 | 18.5 | – | 63.2
O=C1OC2(CCCCC2)CN(Cc2ccccc2)[C@H]1Cc1ccccc1 | 24.2 | – | 24.3
C[C@]12CC[C@@]3(C[C@@H]1CC[C@@H]1[C@@H]2CC[C@]2(C)C(=O)CC[C@@H]12)CN(Cc1ccccc1)[C@H](Cc1ccccc1)C(=O)O3 | 25.6 | – | 87.3
